This note sets out measurements from ChEMBL document CHEMBL1141297, “Bioactive p-terphenyl derivatives from a Cordyceps-colonizing isolate of Gliocladium sp” (J Nat Prod, 2007).

For assay [1], the system named is Staphylococcus aureus. Nature of the assay: Antimicrobial activity against Staphylococcus aureus ATCC 6538 at 100 ug/disk after 48 hrs. The format is functional. The following applies: ATCC 6538, 48 h, read-out: IZ.
Assay [2] deals with HCT-116. Nature of the assay: Growth inhibition of human HCT116 cells after 4 hrs by MTT assay. The format is functional, cell-based. The following applies: HCT-116, 4 h. The essentials:
(§1)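 MTT viability: 10⁴ cells/well attached overnight, then exposed to serial dilutions (from a 10 mg/mL DMSO stock) in medium, with 0.2% DMSO vehicle, for 4 h at 37 °C, 5% CO₂. Medium was then changed to fresh DMEM, followed by MTT (0.5 mg/mL) for 3 h at 37 °C in the dark. Formazan was dissolved in DMSO and read at 540 nm to give IC50.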
In general terms: Tetrazolium assays rely on reduction of a dye to a coloured formazan, in cell work by metabolically active cells.

Assay [3] has as its system HeLa. The assay is described as follows: Growth inhibition of human HeLa cells after 4 hrs by MTT assay. The format is functional, cell-based. The procedure, abridged: as §1
The test system of assay [4] is Staphylococcus aureus. The assay is described as follows: Antimicrobial activity against Staphylococcus aureus ATCC 6538 after 24 hrs by broth dilution assay. The following applies: ATCC 6538, 24 h. The format is functional. (In general: In broth dilution the organism is exposed to a series of concentrations in liquid medium.)
The subject of assay [5] is Micrococcus luteus. The assay is described as follows: Antimicrobial activity against Sarcina lutea CMCC B28001 at 100 ug/disk after 24 hrs. The format is functional, organism-based. The essentials:
(§2)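 Bacteria were grown on Mueller-Hinton agar. 6 mm paper disks carrying 100 µg compound were placed on the agar surface and plates were incubated at 37 °C for 24 h. The read-out was the presence and diameter of the inhibition zone, with a ciprofloxacin disk (100 µg) as reference.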

For assay [6], the system named is Geotrichum candidum. The assay is described as follows: Antifungal activity against Geotrichum candidum AS2.498 at 100 ug/disk after 48 hrs.
The test system of assay [7] is Aspergillus fumigatus. Nature of the assay: Antifungal activity against Aspergillus fumigatus ATCC 10894 at 100 ug/disk after 48 hrs.
The test system of assay [8] is Candida albicans. Nature of the assay: Antifungal activity against Candida albicans ATCC 10231 at 100 ug/disk after 48 hrs.
Assay [9] deals with Enterococcus faecalis. Nature of the assay: Antimicrobial activity against Enterococcus faecalis ATCC 19433 at 100 ug/disk after 24 hrs. It counts as functional, organism-based. The essentials:
as §2

Assay [10] concerns Streptococcus mutans. Nature of the assay: Antimicrobial activity against Streptococcus mutans ATCC 25175 at 100 ug/disk after 24 hrs. It counts as functional, organism-based. The essentials: as §2

As a reminder, the IC50 is the concentration that inhibits the measured activity by half. Read a high IC50 as a need for much substance. Broadly, the MIC is the least concentration at which growth counts as inhibited. Read a high MIC as a need for much substance.

In brackets after ≈: the same amount, converted by molar mass. Activity calls are given as the source filed them. No cut-off for these calls is given here. Bounds are passed on as bounds.

`O=C(O)c1cn(C2CC2)c2cc(N3CCNCC3)c(F)cc2c1=O` [CIPROFLOXACIN]: the zone of inhibition at 100 µg/disc in assay [1] amounted to 35 mm.

As to `COc1ccc(-c2cc(O)c(-c3ccc(OC)cc3)c(O)c2O[C@@H]2O[C@H](CO)[C@@H](O)[C@H](O)[C@H]2O)cc1` [GLIOCLADININ B], the figures for the IC50 in assay [2] and in [3] were 80 µM and 40 µM, respectively. Moreover, the zone of inhibition at 100 µg/disc in assay [1] was found to be 20 mm. This compound also displayed an MIC in assay [4] of 130 µM (≈ 65.1 µg/mL). Moreover, the result in [5], in assay [6], in assay [7], in [8], in [9] and in assay [10] was inactive.

As to `COC1=C(c2ccc(OC)cc2)C(=O)[C@H](O)[C@@](O)(c2ccc(OC)cc2)C1` [GLIOCLADININ A], the IC50 was greater than 270 µM in assay [2] and 54 µM in assay [3]. Further, in [1], the zone of inhibition at 100 µg/disc came out at 15 mm. The same compound registered an MIC in [4] of 270 µM (≈ 100 µg/mL). The outcome in [5], in [6], in assay [7], in assay [8], in assay [9] and in assay [10] was inactive.
